In assay [1] the target is Tyrosine-protein kinase Fes/Fps (Homo sapiens) (UniProt P07332). The assay is described as follows: Residual activity of FES at 1 uM by microplate scintillation counting.
For assay [2], the system named is T1, Receptor-type tyrosine-protein kinase FLT3 (Homo sapiens), P36888 [D835Y].
T1 sequence (whole entry): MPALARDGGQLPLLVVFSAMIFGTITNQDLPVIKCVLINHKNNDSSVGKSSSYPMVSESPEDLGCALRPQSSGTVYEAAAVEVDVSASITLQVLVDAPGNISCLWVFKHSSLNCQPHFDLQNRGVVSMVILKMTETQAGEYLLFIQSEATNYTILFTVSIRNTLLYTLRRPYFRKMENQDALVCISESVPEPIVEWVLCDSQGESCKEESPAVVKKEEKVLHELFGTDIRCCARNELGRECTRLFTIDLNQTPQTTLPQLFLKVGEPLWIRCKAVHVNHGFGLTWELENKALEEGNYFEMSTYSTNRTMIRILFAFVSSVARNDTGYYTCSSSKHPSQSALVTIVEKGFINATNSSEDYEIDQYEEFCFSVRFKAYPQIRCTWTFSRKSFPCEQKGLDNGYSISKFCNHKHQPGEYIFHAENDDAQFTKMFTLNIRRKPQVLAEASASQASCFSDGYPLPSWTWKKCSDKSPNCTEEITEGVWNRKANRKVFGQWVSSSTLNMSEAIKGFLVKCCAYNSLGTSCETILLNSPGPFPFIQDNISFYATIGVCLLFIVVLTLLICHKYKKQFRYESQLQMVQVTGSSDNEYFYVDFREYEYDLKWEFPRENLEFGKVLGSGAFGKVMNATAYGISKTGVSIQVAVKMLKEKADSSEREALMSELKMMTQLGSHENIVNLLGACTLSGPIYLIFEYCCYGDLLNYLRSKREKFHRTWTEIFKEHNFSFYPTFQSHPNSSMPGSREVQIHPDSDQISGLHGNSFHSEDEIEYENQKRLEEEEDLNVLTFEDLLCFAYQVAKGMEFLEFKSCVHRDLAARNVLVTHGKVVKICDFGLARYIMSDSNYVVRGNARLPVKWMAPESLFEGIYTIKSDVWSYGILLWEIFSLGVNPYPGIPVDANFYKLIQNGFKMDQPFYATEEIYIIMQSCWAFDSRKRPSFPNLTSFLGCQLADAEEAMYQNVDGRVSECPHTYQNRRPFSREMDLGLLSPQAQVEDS
The assay is described as follows: Residual activity of FLT3 D835Y mutant at 1 uM by microplate scintillation counting.

The target in assay [3] is T2, Serine/threonine-protein kinase Nek1 (Homo sapiens) (UniProt Q96PY6).
T2 sequence (whole entry): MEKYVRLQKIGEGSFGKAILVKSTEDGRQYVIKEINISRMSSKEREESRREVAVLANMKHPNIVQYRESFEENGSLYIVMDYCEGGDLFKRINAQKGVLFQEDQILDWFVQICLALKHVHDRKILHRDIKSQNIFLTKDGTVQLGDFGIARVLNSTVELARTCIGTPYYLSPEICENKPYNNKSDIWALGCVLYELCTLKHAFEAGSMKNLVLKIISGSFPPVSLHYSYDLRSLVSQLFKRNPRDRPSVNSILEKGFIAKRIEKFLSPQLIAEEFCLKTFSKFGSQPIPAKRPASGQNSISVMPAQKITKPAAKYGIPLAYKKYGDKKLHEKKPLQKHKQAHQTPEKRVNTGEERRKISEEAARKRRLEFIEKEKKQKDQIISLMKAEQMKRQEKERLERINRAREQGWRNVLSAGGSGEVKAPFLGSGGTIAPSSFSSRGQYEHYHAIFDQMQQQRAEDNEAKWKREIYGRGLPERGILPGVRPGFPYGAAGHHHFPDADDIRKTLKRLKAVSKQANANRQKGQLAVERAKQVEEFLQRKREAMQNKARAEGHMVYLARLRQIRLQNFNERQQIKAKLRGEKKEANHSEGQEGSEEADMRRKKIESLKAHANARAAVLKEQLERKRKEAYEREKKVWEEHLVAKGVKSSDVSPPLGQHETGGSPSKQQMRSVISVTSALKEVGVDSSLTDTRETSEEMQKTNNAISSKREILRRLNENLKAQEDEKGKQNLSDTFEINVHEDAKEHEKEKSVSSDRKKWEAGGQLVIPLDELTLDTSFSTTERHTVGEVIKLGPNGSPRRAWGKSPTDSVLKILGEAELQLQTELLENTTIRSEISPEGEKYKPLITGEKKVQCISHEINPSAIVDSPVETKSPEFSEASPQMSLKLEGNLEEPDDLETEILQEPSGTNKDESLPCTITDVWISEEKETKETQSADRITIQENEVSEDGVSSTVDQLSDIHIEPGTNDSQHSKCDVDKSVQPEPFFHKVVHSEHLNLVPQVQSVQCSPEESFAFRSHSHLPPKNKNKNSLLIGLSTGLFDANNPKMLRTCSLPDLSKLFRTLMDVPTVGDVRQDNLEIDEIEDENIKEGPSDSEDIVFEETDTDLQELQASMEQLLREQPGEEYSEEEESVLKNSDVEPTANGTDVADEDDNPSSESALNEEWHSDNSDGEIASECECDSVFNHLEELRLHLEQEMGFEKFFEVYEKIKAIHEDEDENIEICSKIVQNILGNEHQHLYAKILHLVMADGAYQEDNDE
The assay is described as follows: Residual activity of NEK1 at 1 uM by microplate scintillation counting.

In assay [4] the target is CDC42BPA protein (Homo sapiens) (UniProt B9EGA7). The assay is described as follows: Residual activity of CDC42BPA at 10 uM by microplate scintillation counting.
For assay [5], the target named is T3, Phosphorylase b kinase gamma catalytic chain, liver/testis isoform (Homo sapiens) (UniProt P15735).
T3 sequence (whole entry): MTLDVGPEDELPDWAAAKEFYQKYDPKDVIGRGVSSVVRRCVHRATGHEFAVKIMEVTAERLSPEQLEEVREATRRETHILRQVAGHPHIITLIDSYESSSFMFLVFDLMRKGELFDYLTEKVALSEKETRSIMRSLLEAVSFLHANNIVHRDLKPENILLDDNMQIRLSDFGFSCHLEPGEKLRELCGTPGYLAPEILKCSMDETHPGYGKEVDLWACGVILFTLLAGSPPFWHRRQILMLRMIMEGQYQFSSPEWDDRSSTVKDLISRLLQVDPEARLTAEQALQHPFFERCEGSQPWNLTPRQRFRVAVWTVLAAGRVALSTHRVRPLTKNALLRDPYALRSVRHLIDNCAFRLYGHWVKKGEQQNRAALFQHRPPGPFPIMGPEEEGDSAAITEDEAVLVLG
The assay is described as follows: Residual activity of PHKG2 at 0.1 uM by microplate scintillation counting.

For assay [6], the target named is Rho-associated protein kinase 1 (Homo sapiens) (UniProt Q13464). The experiment in a line: Residual activity of ROCK1 at 0.1 uM by microplate scintillation counting.
A further assay deals with Angiopoietin-1 receptor (Homo sapiens, UniProt Q02763). The assay is described as follows: Inhibition of TIE2 in human HCT116 cells by cellular phosphorylation assay. Format: cell-based, HCT-116. The procedure, abridged:
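TIE2 autophosphorylation in cells expressing the receptor. Compound was applied, cells were stimulated, then lysed with phosphoprotein levels preserved. Phosphorylation was quantified by sandwich ELISA with a receptor-specific capture antibody and anti-phosphotyrosine antibody, relative to the stimulated high control.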

pEC50: −log10 of the molar value.

Sequence of Angiopoietin-1 receptor (Q02763 whole entry): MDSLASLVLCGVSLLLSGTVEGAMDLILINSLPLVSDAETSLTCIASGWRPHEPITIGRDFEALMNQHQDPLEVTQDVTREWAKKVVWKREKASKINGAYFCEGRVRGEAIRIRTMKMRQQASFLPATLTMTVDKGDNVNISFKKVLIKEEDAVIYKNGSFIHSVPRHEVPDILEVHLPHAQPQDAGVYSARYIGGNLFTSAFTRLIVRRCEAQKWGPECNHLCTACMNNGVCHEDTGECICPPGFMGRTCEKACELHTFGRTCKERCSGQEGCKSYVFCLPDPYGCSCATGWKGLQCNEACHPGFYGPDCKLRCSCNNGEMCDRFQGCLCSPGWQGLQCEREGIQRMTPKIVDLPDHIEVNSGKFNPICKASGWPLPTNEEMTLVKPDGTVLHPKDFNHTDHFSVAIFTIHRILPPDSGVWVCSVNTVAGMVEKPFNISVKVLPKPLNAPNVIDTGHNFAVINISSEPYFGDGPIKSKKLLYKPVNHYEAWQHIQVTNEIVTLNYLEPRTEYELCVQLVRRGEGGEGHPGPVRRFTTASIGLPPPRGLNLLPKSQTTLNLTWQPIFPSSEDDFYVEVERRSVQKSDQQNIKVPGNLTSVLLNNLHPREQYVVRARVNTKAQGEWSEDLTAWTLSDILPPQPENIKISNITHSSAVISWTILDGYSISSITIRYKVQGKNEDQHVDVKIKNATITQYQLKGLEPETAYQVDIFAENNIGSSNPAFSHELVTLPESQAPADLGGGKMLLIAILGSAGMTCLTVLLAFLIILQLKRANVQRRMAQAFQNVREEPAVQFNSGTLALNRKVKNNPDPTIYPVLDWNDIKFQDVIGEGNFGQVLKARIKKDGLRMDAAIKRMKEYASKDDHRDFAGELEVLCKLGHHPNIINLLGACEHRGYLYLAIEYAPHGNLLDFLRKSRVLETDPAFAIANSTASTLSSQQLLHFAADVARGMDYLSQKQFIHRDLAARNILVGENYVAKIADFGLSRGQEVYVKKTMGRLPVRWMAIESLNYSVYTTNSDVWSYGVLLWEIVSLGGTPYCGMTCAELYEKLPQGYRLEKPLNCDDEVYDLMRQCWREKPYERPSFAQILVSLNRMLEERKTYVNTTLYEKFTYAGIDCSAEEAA
Sequence of Tyrosine-protein kinase Fes/Fps (Homo sapiens) (P07332 whole entry): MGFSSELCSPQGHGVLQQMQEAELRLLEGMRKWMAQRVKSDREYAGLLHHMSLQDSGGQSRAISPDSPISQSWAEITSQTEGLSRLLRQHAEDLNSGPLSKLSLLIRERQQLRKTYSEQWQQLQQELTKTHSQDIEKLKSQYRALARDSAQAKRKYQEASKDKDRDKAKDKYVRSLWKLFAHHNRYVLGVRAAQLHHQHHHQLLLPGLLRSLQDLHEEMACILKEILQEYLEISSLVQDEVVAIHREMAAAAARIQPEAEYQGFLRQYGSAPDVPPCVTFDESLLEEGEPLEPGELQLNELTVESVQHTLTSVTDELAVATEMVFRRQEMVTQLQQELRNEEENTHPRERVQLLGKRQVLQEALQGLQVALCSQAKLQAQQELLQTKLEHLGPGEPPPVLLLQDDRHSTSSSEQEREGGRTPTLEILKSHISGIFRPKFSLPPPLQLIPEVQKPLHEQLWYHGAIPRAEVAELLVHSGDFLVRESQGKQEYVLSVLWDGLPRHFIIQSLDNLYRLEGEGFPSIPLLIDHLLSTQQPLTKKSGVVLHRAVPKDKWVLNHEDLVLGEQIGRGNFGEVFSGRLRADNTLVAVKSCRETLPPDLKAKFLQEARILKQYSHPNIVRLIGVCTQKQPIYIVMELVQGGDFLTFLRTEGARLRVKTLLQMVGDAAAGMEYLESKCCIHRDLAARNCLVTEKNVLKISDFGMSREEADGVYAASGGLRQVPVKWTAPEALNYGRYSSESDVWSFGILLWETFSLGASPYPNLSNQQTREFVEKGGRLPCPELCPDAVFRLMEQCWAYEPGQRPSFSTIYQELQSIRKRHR
Sequence of Rho-associated protein kinase 1 (Homo sapiens) (Q13464 2-1354 limits assumed): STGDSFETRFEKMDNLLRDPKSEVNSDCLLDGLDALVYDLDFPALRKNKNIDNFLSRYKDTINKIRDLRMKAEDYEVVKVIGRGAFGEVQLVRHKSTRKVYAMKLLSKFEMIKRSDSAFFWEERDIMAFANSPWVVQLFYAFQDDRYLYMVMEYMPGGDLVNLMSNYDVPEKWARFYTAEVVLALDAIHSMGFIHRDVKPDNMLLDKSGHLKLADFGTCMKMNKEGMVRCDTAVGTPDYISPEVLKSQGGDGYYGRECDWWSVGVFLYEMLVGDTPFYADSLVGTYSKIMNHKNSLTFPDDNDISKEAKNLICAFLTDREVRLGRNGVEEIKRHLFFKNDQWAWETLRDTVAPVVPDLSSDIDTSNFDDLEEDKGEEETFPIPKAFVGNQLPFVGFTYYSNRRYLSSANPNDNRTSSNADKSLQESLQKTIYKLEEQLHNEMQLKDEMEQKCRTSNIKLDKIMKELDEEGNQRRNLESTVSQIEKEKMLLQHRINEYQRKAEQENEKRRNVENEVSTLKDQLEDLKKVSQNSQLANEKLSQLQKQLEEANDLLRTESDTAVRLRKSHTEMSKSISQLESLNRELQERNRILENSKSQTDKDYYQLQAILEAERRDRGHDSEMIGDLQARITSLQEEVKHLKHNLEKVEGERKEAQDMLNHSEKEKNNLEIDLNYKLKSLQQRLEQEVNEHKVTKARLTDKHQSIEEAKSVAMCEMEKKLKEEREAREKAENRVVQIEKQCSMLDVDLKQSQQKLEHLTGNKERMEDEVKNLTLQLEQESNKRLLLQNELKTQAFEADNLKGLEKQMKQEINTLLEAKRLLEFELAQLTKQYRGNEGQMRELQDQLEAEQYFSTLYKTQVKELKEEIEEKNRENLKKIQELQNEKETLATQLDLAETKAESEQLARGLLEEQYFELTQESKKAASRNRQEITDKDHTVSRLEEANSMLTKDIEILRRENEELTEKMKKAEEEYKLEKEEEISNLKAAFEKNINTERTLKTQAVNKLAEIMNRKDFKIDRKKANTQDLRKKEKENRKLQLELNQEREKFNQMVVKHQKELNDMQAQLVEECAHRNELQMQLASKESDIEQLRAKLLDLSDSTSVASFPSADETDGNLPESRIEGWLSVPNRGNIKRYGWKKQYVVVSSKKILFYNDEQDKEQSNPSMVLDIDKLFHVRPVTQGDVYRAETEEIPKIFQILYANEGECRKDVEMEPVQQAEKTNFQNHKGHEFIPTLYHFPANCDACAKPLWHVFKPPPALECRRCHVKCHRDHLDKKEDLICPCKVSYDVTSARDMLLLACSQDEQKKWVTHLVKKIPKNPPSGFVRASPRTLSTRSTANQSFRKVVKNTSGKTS
Sequence of CDC42BPA protein (Homo sapiens) (B9EGA7 as listed by the source): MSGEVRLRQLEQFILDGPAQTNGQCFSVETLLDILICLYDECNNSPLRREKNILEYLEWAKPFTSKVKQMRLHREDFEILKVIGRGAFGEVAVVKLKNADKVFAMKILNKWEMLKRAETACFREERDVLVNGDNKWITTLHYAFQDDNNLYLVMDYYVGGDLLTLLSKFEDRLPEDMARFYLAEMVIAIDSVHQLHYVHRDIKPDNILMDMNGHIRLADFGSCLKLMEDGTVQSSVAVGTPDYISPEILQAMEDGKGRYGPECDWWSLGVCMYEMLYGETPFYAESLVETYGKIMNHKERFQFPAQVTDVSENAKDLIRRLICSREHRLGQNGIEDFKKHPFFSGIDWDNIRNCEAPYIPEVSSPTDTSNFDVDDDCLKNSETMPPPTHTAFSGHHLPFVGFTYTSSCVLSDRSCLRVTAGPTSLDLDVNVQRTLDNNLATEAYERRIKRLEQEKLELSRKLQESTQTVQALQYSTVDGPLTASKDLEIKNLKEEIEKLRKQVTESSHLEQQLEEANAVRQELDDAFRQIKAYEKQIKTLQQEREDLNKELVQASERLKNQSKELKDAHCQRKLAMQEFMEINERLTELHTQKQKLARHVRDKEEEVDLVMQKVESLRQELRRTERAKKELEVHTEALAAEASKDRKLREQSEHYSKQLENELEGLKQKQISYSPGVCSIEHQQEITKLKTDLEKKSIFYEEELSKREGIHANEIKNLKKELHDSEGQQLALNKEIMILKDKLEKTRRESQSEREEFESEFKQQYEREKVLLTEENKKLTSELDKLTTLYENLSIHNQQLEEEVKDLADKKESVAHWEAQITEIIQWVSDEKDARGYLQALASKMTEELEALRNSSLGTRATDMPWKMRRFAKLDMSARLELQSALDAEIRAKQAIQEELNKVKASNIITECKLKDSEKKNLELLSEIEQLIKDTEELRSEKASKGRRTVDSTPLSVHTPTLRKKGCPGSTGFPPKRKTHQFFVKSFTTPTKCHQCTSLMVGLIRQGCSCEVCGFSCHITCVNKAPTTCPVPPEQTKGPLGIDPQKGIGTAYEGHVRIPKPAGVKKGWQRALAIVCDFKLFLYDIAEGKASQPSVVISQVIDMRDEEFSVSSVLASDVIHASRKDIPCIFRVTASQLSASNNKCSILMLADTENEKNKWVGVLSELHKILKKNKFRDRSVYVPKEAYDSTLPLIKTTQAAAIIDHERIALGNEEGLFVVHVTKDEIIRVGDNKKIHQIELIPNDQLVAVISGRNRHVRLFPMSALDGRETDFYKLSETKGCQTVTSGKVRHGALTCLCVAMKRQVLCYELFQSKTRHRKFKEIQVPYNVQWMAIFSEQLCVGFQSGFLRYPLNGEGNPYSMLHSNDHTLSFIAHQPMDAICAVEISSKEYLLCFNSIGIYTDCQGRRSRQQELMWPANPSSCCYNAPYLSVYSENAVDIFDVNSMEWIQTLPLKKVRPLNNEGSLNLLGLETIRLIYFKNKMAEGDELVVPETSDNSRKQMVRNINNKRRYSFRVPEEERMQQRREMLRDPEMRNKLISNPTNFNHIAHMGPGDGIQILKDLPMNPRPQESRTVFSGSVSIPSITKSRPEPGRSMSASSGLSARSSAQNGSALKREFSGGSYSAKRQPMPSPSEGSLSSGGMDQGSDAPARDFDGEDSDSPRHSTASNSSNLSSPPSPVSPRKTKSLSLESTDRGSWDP

Usually residual activity stands for the signal under treatment as a percentage of the control signal. A word on the pEC50: it is the negative decadic logarithm of the EC50, by convention in mol/L. Low readings indicate a high EC50, high ones a low EC50. On to `COc1cc2c(Oc3ccc(-c4nc5ccccc5s4)cc3)ncnc2cc1OCCCN1CCN(C)CC1`, for which the residual activity in assay [1] amounted to 105%; in assay [2], 95%; in assay [3], 85%; in assay [4], 61%; in assay [5], 86%; in assay [6] it was 98%. On Angiopoietin-1 receptor, the pEC50 is 6.27.
Take `COc1cc2c(Oc3ccc(-c4nc5ccccc5s4)cc3)ncnc2cc1OCCCN1CCCC1`: the residual activity was found to be 123% in assay [1]; 90% in assay [2]; 85% in assay [3]; 79% in assay [4]; 83% in assay [5]; 96% in assay [6]. The compound further showed a pEC50 on Angiopoietin-1 receptor of 6.85.
Turning to `COc1cc2c(Oc3ccc(-c4nc5ccccc5s4)cc3F)ncnc2cc1OCCCN1CCN(C)CC1`, the residual activity is 112% in assay [1]; 78% in assay [2]; 94% in assay [3]; 51% in assay [4]; 53% in assay [5]; 101% in assay [6]. The same compound showed a pEC50 on Angiopoietin-1 receptor of 6.52.

Values taken from ChEMBL document CHEMBL1152560, “Substituted 2-arylbenzothiazoles as kinase inhibitors: hit-to-lead optimization” (Bioorg Med Chem, 2009).
